Laboratory results taken from PMC2556891 (ACS chemical biology, 2008).
Where a chain is given by its changes, count along the chain named.

Tests used:
ClC-0 [1] = target: T1, ClC-0 (Torpedo marmorata, UniProt P21564); experiment: ClC-0 currents, inside-out patches from Xenopus oocytes; format: cell-based; settings: intracellular application, various concentrations
T1 sequence (P21564 1-805): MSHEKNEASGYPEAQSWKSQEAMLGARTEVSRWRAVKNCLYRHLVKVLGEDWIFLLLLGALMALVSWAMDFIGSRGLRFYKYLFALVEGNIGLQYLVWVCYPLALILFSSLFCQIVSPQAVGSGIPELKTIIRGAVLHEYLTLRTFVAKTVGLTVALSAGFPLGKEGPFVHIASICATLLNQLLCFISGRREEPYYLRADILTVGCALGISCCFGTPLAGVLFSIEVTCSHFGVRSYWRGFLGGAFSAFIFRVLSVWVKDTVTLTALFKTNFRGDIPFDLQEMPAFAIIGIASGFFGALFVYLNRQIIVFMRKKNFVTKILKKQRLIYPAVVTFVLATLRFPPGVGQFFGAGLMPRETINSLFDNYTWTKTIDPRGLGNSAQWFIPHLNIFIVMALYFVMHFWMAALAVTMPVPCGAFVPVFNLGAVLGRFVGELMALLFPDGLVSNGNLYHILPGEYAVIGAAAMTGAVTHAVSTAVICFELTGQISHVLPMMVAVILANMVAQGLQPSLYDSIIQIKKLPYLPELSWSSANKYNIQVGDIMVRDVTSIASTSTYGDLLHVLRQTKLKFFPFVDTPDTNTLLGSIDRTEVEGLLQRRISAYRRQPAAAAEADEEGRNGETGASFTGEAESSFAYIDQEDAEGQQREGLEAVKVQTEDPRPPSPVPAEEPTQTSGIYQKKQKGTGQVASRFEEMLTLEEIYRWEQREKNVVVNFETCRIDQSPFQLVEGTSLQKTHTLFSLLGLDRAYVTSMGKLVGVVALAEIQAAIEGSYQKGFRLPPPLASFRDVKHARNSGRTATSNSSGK
Outline: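 Defolliculated Xenopus oocytes injected with 27.5 nL ClC-0 RNA (~500 ng/μL) and kept at 16 °C for 2-7 days. Test compound delivered by microfluidic switching. Holding at 0 mV; every 5 s step to +50 mV (50 ms) then −100 mV (50 ms). Instantaneous −100 mV current taken over time as I/Io; initial inhibition rate fitted; 3-5 oocytes; mean ± SEM.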

ClC-ec1 = ClC-ec1 (Escherichia coli, UniProt P37019); experiment: Chloride flux assay with ClC-ec1 reconstituted in vesicles; format: biochemical
Chain of ClC-ec1 (P37019 whole entry): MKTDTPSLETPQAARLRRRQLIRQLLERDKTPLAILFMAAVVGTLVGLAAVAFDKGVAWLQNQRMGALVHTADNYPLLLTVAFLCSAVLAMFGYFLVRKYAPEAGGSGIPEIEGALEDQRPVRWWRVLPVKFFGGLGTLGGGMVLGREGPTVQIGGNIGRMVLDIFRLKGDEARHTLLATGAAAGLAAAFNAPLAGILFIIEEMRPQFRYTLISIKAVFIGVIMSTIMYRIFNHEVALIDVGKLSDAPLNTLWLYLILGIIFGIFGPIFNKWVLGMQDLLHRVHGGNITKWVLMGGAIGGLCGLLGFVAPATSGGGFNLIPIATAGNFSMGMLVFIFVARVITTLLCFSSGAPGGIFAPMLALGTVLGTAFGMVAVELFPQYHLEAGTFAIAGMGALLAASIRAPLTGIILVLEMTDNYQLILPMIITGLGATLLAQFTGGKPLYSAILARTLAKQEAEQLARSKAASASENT

[2] = Stability of DIDS in aqueous solution by reversed-phase HPLC; format: physicochemical
ClC-Ka N68D = target: T2, ClC-Ka N68D (Homo sapiens, UniProt P51800, N68D); settings: cited from earlier work
T2 sequence (P51800 1-687 N68D): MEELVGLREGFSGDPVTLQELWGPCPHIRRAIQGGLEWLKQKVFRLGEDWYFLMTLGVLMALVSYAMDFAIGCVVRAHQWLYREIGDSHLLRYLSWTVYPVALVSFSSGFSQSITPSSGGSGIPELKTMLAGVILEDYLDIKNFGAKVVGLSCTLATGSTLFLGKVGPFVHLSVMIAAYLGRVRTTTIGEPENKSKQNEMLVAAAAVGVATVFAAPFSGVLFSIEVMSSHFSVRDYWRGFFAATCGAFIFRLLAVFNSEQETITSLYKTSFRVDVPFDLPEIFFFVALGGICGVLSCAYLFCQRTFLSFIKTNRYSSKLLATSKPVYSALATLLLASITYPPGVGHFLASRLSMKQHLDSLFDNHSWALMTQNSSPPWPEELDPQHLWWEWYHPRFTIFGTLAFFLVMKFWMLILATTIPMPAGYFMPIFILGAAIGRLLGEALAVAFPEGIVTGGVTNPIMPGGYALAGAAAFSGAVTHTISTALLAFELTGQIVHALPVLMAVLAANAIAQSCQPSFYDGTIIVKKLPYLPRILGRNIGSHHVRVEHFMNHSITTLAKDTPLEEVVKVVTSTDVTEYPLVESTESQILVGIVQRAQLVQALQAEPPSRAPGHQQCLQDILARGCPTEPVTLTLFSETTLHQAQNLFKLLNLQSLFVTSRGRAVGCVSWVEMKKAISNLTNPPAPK
T2 sequence (Q8WZ55 1-320 Y98A partner): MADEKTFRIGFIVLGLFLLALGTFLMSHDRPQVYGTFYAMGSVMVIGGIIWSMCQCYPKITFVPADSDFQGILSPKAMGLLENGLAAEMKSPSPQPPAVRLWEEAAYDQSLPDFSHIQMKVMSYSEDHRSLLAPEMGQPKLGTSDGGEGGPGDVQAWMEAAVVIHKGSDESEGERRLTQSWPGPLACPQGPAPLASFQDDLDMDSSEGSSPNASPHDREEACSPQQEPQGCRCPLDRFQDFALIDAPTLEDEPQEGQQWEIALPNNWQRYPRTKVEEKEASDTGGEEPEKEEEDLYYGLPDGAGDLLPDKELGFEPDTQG

ClC-0 [3] = target: T1, ClC-0; settings: cited from earlier work
ClC-Ka = target: T3, ClC-Ka (Homo sapiens, UniProt P51800); settings: cited from earlier work
T3 sequence (P51800 1-687): T2 sequence (P51800 1-687 N68D) with D68N
T3 sequence (Q8WZ55 1-320 Y98A partner): T2 sequence (Q8WZ55 1-320 Y98A partner)

[4] = Hill fit of ClC-ec1 chloride flux inhibition

Row | SMILES | effect on ClC-0 (ClC-0 [1]) | effect on ClC-ec1 activity (ClC-ec1; at concentrations as high as 2 mM) | stability in aqueous solution (reversed-phase HPLC) ([2]; after 3 h in aqueous solution) | stability in solution (HPLC) ([2]; after 48 h) | stability in solution (HPLC) ([2]; within 24 h in solution) | (A/Ao)max (ClC-ec1; [4]) | Hill coefficient n (ClC-ec1; [4]) | decrease of apparent affinity by N68D mutation in ClC-Ka (ClC-Ka N68D) [fold] | reversibility of ClC-0 inhibition (ClC-0 [3]) | reversibility of ClC-Ka inhibition from the extracellular side (ClC-Ka)
1 | Nc1ccc(C=Cc2ccc(N)cc2S(=O)(=O)O)c(S(=O)(=O)O)c1 [DADS, 4,4′-diaminostilbene-2,2′-disulfonic acid] | no effect | does not affect |  |  |  |  |  |  |  | 
2 | O=S(=O)(O)c1cc(N=C=S)ccc1C=Cc1ccc(N=C=S)cc1S(=O)(=O)O [DIDS, 4,4′-diisothiocyanatostilbene-2,2′-disulfonic acid] |  |  | single peak | no DIDS was apparent | partially decomposed | 1.08 | 2 | 10 | irreversible | slowly reversible
